# In ChEMBL document CHEMBL1255449, “Antiviral properties, metabolism, and pharmacokinetics of a novel azolo-1,2,4-triazine-derived inhibitor of influenza A and B virus replication” (Antimicrob Agents Chemother, 2010):
# Activity calls are given as the source filed them. The calls are words filed in the database; no cut-off is given here.
# How the values were obtained:
# [1] = Cmax in rabbit at 105 mg/kg, ig up to 24 hrs by HPLC analysis; type: ADME, organism-based, Oryctolagus cuniculus; set-up: dose 105 mg/kg, route intragastric; conditions: in vivo, po
# Method in brief: (§1)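 Rabbits (n = 4), anesthetised with ether-Fluorothane 10:1, given a single 105 mg/kg dose in water (12 ml) by gastric tube. Ear-vein blood was heparinised at set times up to 24 h, mixed with methanol, centrifuged, dried, redissolved in water and assayed by C18 HPLC. Parameters came from an extravascular noncompartmental model. F = (AUCi.g./dose)/(AUCi.v./dose); CL = dose/AUC; Vss = CL × MRT.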
# [2] = Tmax in rabbit at 105 mg/kg, ig by HPLC analysis; type: ADME, organism-based, Oryctolagus cuniculus; set-up: dose 105 mg/kg, route intragastric; conditions: in vivo, po; method in brief: as §1
# [3] = Total AUC in rabbit at 105 mg/kg, ig up to 24 hrs by HPLC analysis; type: ADME, organism-based, Oryctolagus cuniculus; set-up: time AUCmax, dose 105 mg/kg, route intragastric; conditions: in vivo, po; method in brief: as §1
# [4] = Apparent elimination half life in rabbit at 105 mg/kg, ig by HPLC analysis; type: ADME, organism-based, Oryctolagus cuniculus; set-up: dose 105 mg/kg, route intragastric; conditions: in vivo, po, read-out: beta t1/2 (converted); method in brief: as §1
# [5] = Mean residence time in rabbit at 105 mg/kg, ig by HPLC analysis; type: ADME, organism-based, Oryctolagus cuniculus; set-up: dose 105 mg/kg, route intragastric; conditions: in vivo, po; method in brief: as §1
# [6] = Total clearance in rabbit at 105 mg/kg, ig up to 24 hrs by HPLC analysis; type: ADME, organism-based, Oryctolagus cuniculus; set-up: dose 105 mg/kg, route intragastric; conditions: in vivo, po; method in brief: as §1
# Oryctolagus cuniculus [7] = experiment: Volume of distribution at steady state in rabbit at 105 mg/kg, ig up to 24 hrs by HPLC analysis; type: ADME, organism-based; set-up: dose 105 mg/kg, route intragastric; conditions: in vivo, po; method in brief: as §1
# Influenza A virus [8] = experiment: Antiviral activity against Influenza A virus H3N2 (A/Victoria/35/72) infected in MDCK cells assessed as log reduction in viral titer at 502 uM after 48 hrs […]; type: functional
# Method in brief: (§2)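 MDCK monolayers in MEM with 10% FBS at 37°C under 5% CO2 were infected with allantoic-fluid virus diluted 10−1 to 10−7. Aqueous test compound was added after 1 h adsorption. Virus yield was read at 48 h by haemagglutination with 0.5% chicken erythrocytes, and titres also by plaque assay. Each concentration was run in duplicate.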
# Influenza A virus [9] = experiment: Antiviral activity against Influenza A virus (A/Vietnam/1194/2004 (H5N1)) infected in MDCK cells assessed as log reduction in viral titer at 502 uM after 48 hrs […]; type: functional
# Influenza A virus [10] = experiment: Antiviral activity against Influenza A virus (A/duck/Potsdam/1402-6/1986 (H5N2)) infected in MDCK cells assessed as log reduction in viral titer at 502 uM after 48 hrs […]; type: functional
# Influenza A virus [11] = experiment: Antiviral activity against Influenza A virus/H7N3 (A/Mallard/NT/12/02) infected in MDCK cells assessed as log reduction in viral titer at 502 uM after 48 hrs by MTT assay; type: functional
# Influenza A virus [12] = experiment: Antiviral activity against Influenza A virus (A/Hong Kong/1073/99(H9N2)) infected in MDCK cells assessed as log reduction in viral titer at 502 uM after 48 hrs […]; type: functional
# H3N2 subtype [13] = experiment: Antiviral activity against Influenza A virus (A/Aichi/2/1968(H3N2)) infected in […] assessed as survival rate at 100 mg/kg, ig administered 1 and 24 hrs before infection and 24 to 72 hrs post infection; type: functional; conditions: route intragastric
# H3N2 subtype [14] = experiment: Antiviral activity against Influenza A virus (A/Aichi/2/1968(H3N2)) infected in […] assessed as survival rate at 50 mg/kg, ig administered 1 and 24 hrs before infection and 24 to 72 hrs post infection; type: functional; conditions: route intragastric
# Influenza B virus [15] = experiment: Antiviral activity against Influenza B virus (B/Lee/1940) infected in […] assessed as survival rate at 100 mg/kg, ig administered 1 and 24 hrs before infection and 24 to 72 hrs post infection; type: functional; conditions: route intragastric
# Influenza B virus [16] = experiment: Antiviral activity against Influenza B virus (B/Lee/1940) infected in […] assessed as survival rate at 50 mg/kg, ig administered 1 and 24 hrs before infection and 24 to 72 hrs post infection; type: functional; conditions: route intragastric
# Oryctolagus cuniculus [17] = experiment: Total AUC in rabbit at 4.3 mg/kg, iv up to 24 hrs by HPLC analysis; type: ADME, organism-based; set-up: time AUCmax, dose 4.3 mg/kg, route intravenous; conditions: in vivo
# Method in brief: (§3)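 Rabbits (n = 4) received 4.3 mg/kg in physiological solution into the marginal ear vein over 1 min. Ear-vein blood was heparinised at set times up to 24 h, methanol-extracted and assayed by C18 HPLC with a heptafluorobutyric acid/ethanol gradient. A noncompartmental i.v. infusion model gave AUCtot, T1/2 and MRT; Vss = CL × MRT.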
# Oryctolagus cuniculus [18] = experiment: Volume of distribution at steady state in rabbit at 4.3 mg/kg, iv up to 24 hrs by HPLC analysis; type: ADME, organism-based; set-up: dose 4.3 mg/kg, route intravenous; conditions: in vivo; method in brief: as §3
# Influenza A virus [19] = experiment: Antiviral activity against Influenza A virus H3N2 (A/Victoria/35/72) infected in MDCK cells assessed as log reduction in viral titer at 385 uM after 48 hrs […]; type: functional; method in brief: as §2
# Influenza A virus [20] = experiment: Antiviral activity against Influenza A virus H3N2 (A/Victoria/35/72) infected in MDCK cells assessed as log reduction in viral titer at 960 uM after 48 hrs […]; type: functional; method in brief: as §2
# Influenza A virus [21] = experiment: Antiviral activity against Influenza A virus (A/Vietnam/1194/2004 (H5N1)) infected in MDCK cells assessed as log reduction in viral titer at 385 uM after 48 hrs […]; type: functional
# Influenza A virus [22] = experiment: Antiviral activity against Influenza A virus (A/Vietnam/1194/2004 (H5N1)) infected in MDCK cells assessed as log reduction in viral titer at 960 uM after 48 hrs […]; type: functional
# Influenza A virus [23] = experiment: Antiviral activity against Influenza A virus (A/duck/Potsdam/1402-6/1986 (H5N2)) infected in MDCK cells assessed as log reduction in viral titer at 385 uM after 48 hrs […]; type: functional
# Influenza A virus [24] = experiment: Antiviral activity against Influenza A virus (A/duck/Potsdam/1402-6/1986 (H5N2)) infected in MDCK cells assessed as log reduction in viral titer at 960 uM after 48 hrs by MTT assay; type: functional
# Influenza A virus [25] = experiment: Antiviral activity against Influenza A virus H7N3 (A/Mallard/NT/12/02) infected in MDCK cells assessed as log reduction in viral titer at 385 uM after 48 hrs […]; type: functional
# Influenza A virus [26] = experiment: Antiviral activity against Influenza A virus/H7N3 (A/Mallard/NT/12/02) infected in MDCK cells assessed as log reduction in viral titer at 960 uM after 48 hrs by MTT assay; type: functional
# Influenza A virus [27] = experiment: Antiviral activity against Influenza A virus (A/Hong Kong/1073/99(H9N2)) infected in MDCK cells assessed as log reduction in viral titer at 385 uM after 48 hrs […]; type: functional
# Influenza A virus [28] = experiment: Antiviral activity against Influenza A virus (A/Hong Kong/1073/99(H9N2)) infected in MDCK cells assessed as log reduction in viral titer at 960 uM after 48 hrs […]; type: functional
# [29] = Cytotoxicity against MDCK cells after 48 hrs by MTT assay; type: cell-based, Canis lupus familiaris; conditions: dog
# Method in brief: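 Cytotoxicity was measured on uninfected MDCK monolayers grown in MEM with 10% FBS and penicillin/streptomycin at 37°C under 5% CO2. Viability was read by MTT and expressed as CC50.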
# Influenza B virus [30] = experiment: Antiviral activity against Influenza B virus (B/Lee/1940) infected in […] assessed as survival rate at 150 mg/kg, ig administered 1 and 24 hrs before infection and 24 to 72 hrs post infection; type: functional; conditions: route intragastric
# H3N2 subtype [31] = experiment: Antiviral activity against Influenza A virus (A/Aichi/2/1968(H3N2)) infected in […] at 100 to 150 mg/kg, ig administered after 24 hrs post infection; type: functional, organism-based
# H3N2 subtype [32] = experiment: Antiviral activity against Influenza A virus (A/Aichi/2/1968(H3N2)) infected in […] at 100 to 150 mg/kg, ig administered after 48 hrs post infection; type: functional, organism-based
# Influenza B virus [33] = experiment: Antiviral activity against Influenza B virus (B/Lee/1940) infected in […] at 100 to 150 mg/kg, ig administered after 24 hrs post infection; type: functional, organism-based
# Influenza B virus [34] = experiment: Antiviral activity against Influenza B virus (B/Lee/1940) infected in rabbit at 100 to 150 mg/kg, ig administered after 48 hrs post infection; type: functional, organism-based
# H3N2 subtype [35] = experiment: Antiviral activity against Influenza A virus (A/Aichi/2/1968(H3N2)) infected in […] at 100 to 150 mg/kg, ig administered 24 hrs before infection; type: functional, organism-based
# H3N2 subtype [36] = experiment: Antiviral activity against Influenza A virus (A/Aichi/2/1968(H3N2)) infected in […] at 100 to 150 mg/kg, ig administered 1 hr before infection; type: functional, organism-based
# Influenza B virus [37] = experiment: Antiviral activity against Influenza B virus (B/Lee/1940) infected in […] at 100 to 150 mg/kg, ig administered 24 hrs before infection; type: functional, organism-based
# Influenza B virus [38] = experiment: Antiviral activity against Influenza B virus (B/Lee/1940) infected in […] at 100 to 150 mg/kg, ig administered 1 hr before infection; type: functional, organism-based
# [39] = Toxicity against ip dosed rabbit; type: organism-based, Oryctolagus cuniculus; conditions: in vivo
# [40] = Toxicity against ig dosed rabbit; type: organism-based, Oryctolagus cuniculus; conditions: in vivo, po
# [41] = Bioavailability in rabbit at 105 mg/kg, ig up to 24 hrs by HPLC analysis; type: ADME, organism-based, Oryctolagus cuniculus; conditions: in vivo, po; method in brief: as §1
# Influenza A virus [42] = experiment: Antiviral activity against Influenza A virus H3N2 (A/Victoria/35/72) infected in human HuH7 cells assessed as log reduction in viral titer at 1000 ug/ml; type: functional, Huh-7
# Influenza A virus [43] = experiment: Antiviral activity against Influenza A virus H3N2 (A/Victoria/35/72) infected in HEK293T cells assessed as log reduction in viral titer at 1000 ug/ml; type: functional, HEK-293T
smiles,measurement,setting,value
CSc1nc2[nH]nc(N)c(=O)n2n1,Cmax,[1],140 ng/mL
same,Tmax,[2],3 h
same,AUC at 24 h,[3],690 ng·h/mL
same,half-life,[4],0.97 h
same,MRT,[5],4.14 h
same,CL/F,[6],740 mL/min/kg
same,Vdss,Oryctolagus cuniculus [7],58.5 L/kg
CC(N)C12CC3CC(CC(C3)C1)C2 (configuration not stated) [RIMANTADINE],FC,Influenza A virus [8],5
same,FC,Influenza A virus [9],1
same,FC,Influenza A virus [10],2
same,FC,Influenza A virus [11],3
same,FC,Influenza A virus [12],0.75
same,Activity,H3N2 subtype [13],85%
same,Activity,H3N2 subtype [14],80%
same,Activity,Influenza B virus [15],20%
same,Activity,Influenza B virus [16],15%
same,AUC,Oryctolagus cuniculus [17],1200 ng·h/mL
same,Vdss,Oryctolagus cuniculus [18],1.2 L/kg
CSc1nc2[n-]nc([N+](=O)[O-])c(=O)n2n1.O.O.[Na+] [TRIAZAVIRINE],FC,Influenza A virus [19],1
same,FC,Influenza A virus [20],1
same,FC,Influenza A virus [21],2
same,FC,Influenza A virus [22],2.25
same,FC,Influenza A virus [23],0.5
same,FC,Influenza A virus [24],1.6
same,FC,Influenza A virus [25],0.25
same,FC,Influenza A virus [26],3.5
same,FC,Influenza A virus [27],0
same,FC,Influenza A virus [28],0.5
same,CC50 at 48 h,[29],> 8 mM
same,Activity,H3N2 subtype [13],70%
same,Activity,Influenza B virus [30],65%
same,Activity,Influenza B virus [15],65%
same,Activity,H3N2 subtype [31],Active
same,Activity,H3N2 subtype [32],Active
same,Activity,Influenza B virus [33],Active
same,Activity,Influenza B virus [34],Active
same,Activity,H3N2 subtype [35],Active
same,Activity,H3N2 subtype [36],Active
same,Activity,Influenza B virus [37],Active
same,Activity,Influenza B virus [38],Active
same,LD50,[39],1400 mg/kg
same,LD50,[40],2200 mg/kg
same,Cmax,[1],1100 ng/mL
same,Tmax,[2],0.4 h
same,AUC at 24 h,[3],3100 ng·h/mL
same,half-life,[4],1.1 h
same,MRT,[5],2.3 h
same,CL/F,[6],617 mL/min/kg
same,Vdss,Oryctolagus cuniculus [7],83.5 L/kg
same,bioavailability,[41],12.5%
same,FC,Influenza A virus [42],<0.75
same,FC,Influenza A virus [43],<0.75
